Experimental data gathered from unrelated publications.
Protocols differ between the studies behind these lines.
Target: Mitogen-activated protein kinase kinase kinase kinase 4 (MAP4K4, Homo sapiens, UniProt O95819)

The inhibition of `C=CC(=O)N1CCC[C@@H](n2nc(-c3ccc(Oc4ccccc4)cc3)c3c(N)ncnc32)C1` is reported as 4% (enzyme activity; inhibitor; 1 µM).
`C[C@H]1CC[C@H](n2c3cnccc3c3cnc(Nc4ccc5c(n4)CCN(C(=O)CO)C5)nc32)CC1` has a remaining binding of 100% (binding; competition with immobilised ligand; 1 µM).
`C#Cc1cc(-c2cc(Nc3nc(N[C@@H](C)c4ccc(F)cn4)ncc3Cl)n[nH]2)ccc1C=O` gave an inhibition of 11.9% (enzyme activity; inhibitor; 0.2 µM).
`CCCCC(=O)Nc1ccc(-c2ccc3ncn(CCC)c(=O)c3c2)cn1` has a remaining binding of 100% (binding; competition with immobilised ligand; 0.5 µM).
For `C=CC(=O)N1CCC([C@@H]2CCNc3c(C(N)=O)c(-c4ccc(Oc5ccccc5)cc4)nn32)CC1`, the inhibition was 23% (enzyme activity; inhibitor; 1 µM).
With `Cc1cc(O)c(-c2ccc([C@@H](C)CN(C)C)cc2)c2c1[nH]c(=O)c1sccc12` the inhibition was -4% (enzyme activity; inhibitor; 0.1 µM).
`CC(C)S(=O)(=O)c1ccc2nccc(Nc3ccc4sc(C5CCCC5)nc4c3)c2c1` gave an activity vs control of 110% (enzyme activity; inhibitor; 1 µM).
For `C1=C/COCc2cc(ccc2OCCN2CCCC2)Nc2nccc(n2)-c2cccc(c2)COC/1`, the remaining binding was 55% (binding; 0.1 µM).
For `COc1ccc2[nH]c3c4[nH]c5ccc(OC)cc5c4c4c(c3c2c1)C(=O)NC4=O`, the remaining binding was 2.7% (binding; competition with immobilised ligand; 1 µM).
For `COc1ccc2oc(-c3ccc4nc(N)oc4c3)c/c(=N\c3ccccc3NC(=O)CCN)c2c1`, the remaining binding was 96% (binding; 1 µM).
